ChEMBL document CHEMBL1137900, “Quinazolinone fungal efflux pump inhibitors. Part 2: In vitro structure-activity relationships of (N-methyl-piperazinyl)-containing derivatives” (Bioorg Med Chem Lett, 2004)
Values after ≈ are worked out from the molar mass of the structure shown.

Key:
Nakaseomyces glabratus [1] = assay: In vitro minimum potentiation concentration to achieve an 8-fold reduction in fluconazole MIC against Candida glabrata strain YEM19 (overexpressing both CgDR1 and CgDR2); assay type: functional
How it was run: (§1)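 Checkerboard assay in RPMI 1640 following the NCCLS M27-A broth dilution method. Fluconazole MIC was measured with and without varying concentrations of efflux pump inhibitor. MPC8 is the lowest inhibitor concentration giving an 8-fold reduction in fluconazole MIC. Some analogues were tested only in an abbreviated format: inhibitor concentration varied at fixed fluconazole of 1/8 and 1/32 MIC.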

Candida albicans [2] = assay: In vitro minimum potentiation concentration to achieve an 8-fold reduction in fluconazole MIC against Candida albicans strain YEM15 (overexpressing both CDR1 and CDR2); assay type: functional; how it was run: as §1
Candida albicans [3] = assay: In vitro minimum inhibitory concentration against Candida albicans; assay type: functional
How it was run: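 C. albicans YEM15 (over-expresses CDR1 and CDR2) tested by broth dilution in RPMI 1640 following NCCLS reference method M27-A. The compound was tested alone, without fluconazole, across a range of concentrations, and the MIC was read as intrinsic antifungal activity.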

Nakaseomyces glabratus [4] = assay: In vitro concentration to inhibit Candida glabrata CgCDR1 transporter gene over-expressed in Saccharomyces cerevisiae strain Y170; assay type: functional, organism-based
How it was run: (§2)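 Yeast strains over-expressing single pumps, inoculum 10^4 cells, incubated at 30 °C in YPD. Inhibitor concentration was varied against one fixed fluconazole concentration. That concentration was the geometric mean of the test strain's fluconazole MIC and that of the parent pump-deleted strain; for YEM172 it was 8 µg/ml.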

Candida albicans [5] = assay: In vitro concentration to inhibit Candida albicans CDR1 transporter gene over-expressed in Saccharomyces cerevisiae strain YEM172; assay type: functional, organism-based; how it was run: as §2
Nakaseomyces glabratus [6] = assay: In vitro concentration to inhibit Candida glabrata CgCDR2 transporter gene over-expressed in Saccharomyces cerevisiae strain Y218; assay type: functional, organism-based; how it was run: as §2
Candida albicans [7] = assay: In vitro concentration to inhibit Candida albicans CDR2 transporter gene over-expressed in Saccharomyces cerevisiae strain YEM171; assay type: functional, organism-based; how it was run: as §2

SMILES	MPC8 (Nakaseomyces glabratus [1])	MPC8 (Candida albicans [2])	other results
COc1ccc(NC(C)c2nc3ccccc3c(=O)n2N2CCN(C)CC2)c(OC)c1 (configuration not stated)	>32 µg/mL	>32 µg/mL	–
COc1ccc(N(C(=O)Nc2ccc(F)cc2)C(C)c2nc3ccc(OC)cc3c(=O)n2N2CCN(C)CC2)c(OC)c1 (configuration not stated)	2 µg/mL	0.5 µg/mL	–
CC(c1nc2ccccc2c(=O)n1N1CCN(C)CC1)N(C(=O)Nc1ccc(F)cc1)c1ccc(OCC2CC2)cc1OCC1CC1 (configuration not stated)	2 µg/mL	4 µg/mL	MIC (Candida albicans [3]): 32 µg/mL (≈ 49.9 µM)
COc1cccc(N(C(=O)Nc2ccc(F)cc2)C(C)c2nc3ccccc3c(=O)n2N2CCN(C)CC2)c1 (configuration not stated)	>32 µg/mL	16 µg/mL	–
COc1ccc(N(C(=O)Nc2cccc(C#N)c2)C(C)c2nc3ccccc3c(=O)n2N2CCN(C)CC2)c(OC)c1 (configuration not stated)	32 µg/mL	32 µg/mL	–
COc1ccc(N(C(=O)Nc2ccc(F)cc2)C(C)c2nc3cc(Cl)ccc3c(=O)n2N2CCN(C)CC2)c(OC)c1 (configuration not stated)	0.5 µg/mL	0.12 µg/mL	–
COc1ccc(N(C(=O)Nc2ccc(F)cc2)[C@H](C)c2nc3cc(F)ccc3c(=O)n2N2CCN(C)CC2)c(OC)c1	>32 µg/mL	>32 µg/mL	IC50 (Nakaseomyces glabratus [4]): > 32 µg/mL; IC50 (Candida albicans [5]): > 32 µg/mL; IC50 (Nakaseomyces glabratus [6]): > 32 µg/mL; IC50 (Candida albicans [7]): > 32 µg/mL
Cc1ccc(N(C(=O)Nc2ccc(F)cc2)C(C)c2nc3ccccc3c(=O)n2N2CCN(C)CC2)c(C)c1 (configuration not stated)	>32 µg/mL	8 µg/mL	–
CC(c1nc2ccccc2c(=O)n1N1CCN(C)CC1)N(C(=O)Nc1ccc(F)cc1)c1ccccc1 (configuration not stated)	>32 µg/mL	>32 µg/mL	–
COc1ccc(N(C(=O)Nc2ccc(F)cc2)C(C)c2nc3ccc(O)cc3c(=O)n2N2CCN(C)CC2)c(OC)c1 (configuration not stated)	1 µg/mL	16 µg/mL	–
COc1ccc(N(C(=O)NC(C)C)C(C)c2nc3ccccc3c(=O)n2N2CCN(C)CC2)c(OC)c1 (configuration not stated)	>32 µg/mL	>32 µg/mL	–
COc1ccc(N(C(=O)Nc2ccc(C)cc2)C(C)c2nc3ccccc3c(=O)n2N2CCN(C)CC2)c(OC)c1 (configuration not stated)	4 µg/mL	16 µg/mL	–
COc1ccc(N(C(=O)Nc2ccccc2Cl)C(C)c2nc3ccccc3c(=O)n2N2CCN(C)CC2)c(OC)c1 (configuration not stated)	>32 µg/mL	>32 µg/mL	–
COc1ccc(N(C(=O)Nc2cccc(Cl)c2)C(C)c2nc3ccccc3c(=O)n2N2CCN(C)CC2)c(OC)c1 (configuration not stated)	4 µg/mL	1 µg/mL	–
COc1ccc(N(C(C)c2nc3ccccc3c(=O)n2N2CCN(C)CC2)S(=O)(=O)c2ccc(Cl)cc2)c(OC)c1 (configuration not stated)	>32 µg/mL	32 µg/mL	–
COc1ccc(N(C(=O)Nc2ccc(F)cc2)C(C)c2nc3c(OC)cccc3c(=O)n2N2CCN(C)CC2)c(OC)c1 (configuration not stated)	8 µg/mL	8 µg/mL	–
COc1ccc(N(C(=O)Nc2ccc(F)cc2)C(C)c2nc3ccc(Cl)cc3c(=O)n2N2CCN(C)CC2)c(OC)c1 (configuration not stated)	2 µg/mL	0.25 µg/mL	–
COc1ccc(N(C(=O)Nc2ccc(F)cc2)C(C)c2nc3ccc(C)cc3c(=O)n2N2CCN(C)CC2)c(OC)c1 (configuration not stated)	4 µg/mL	0.5 µg/mL	–
CCC(=O)Oc1ccc2nc(C(C)N(C(=O)Nc3ccc(F)cc3)c3ccc(OC)cc3OC)n(N3CCN(C)CC3)c(=O)c2c1 (configuration not stated)	4 µg/mL	4 µg/mL	–
COc1ccc(N(C(=O)Oc2ccc(Cl)cc2)C(C)c2nc3ccccc3c(=O)n2N2CCN(C)CC2)c(OC)c1 (configuration not stated)	32 µg/mL	32 µg/mL	–
COc1ccc(N(C(=O)Nc2ccc(F)cc2)C(C)c2nc3ccc(OCC(N)=O)cc3c(=O)n2N2CCN(C)CC2)c(OC)c1 (configuration not stated)	>32 µg/mL	>32 µg/mL	–
